# Values joined by “and” are separate entries in the source; they are usually repeats but may differ in a detail not shown here. Equal values may be shown once.
# Tested on: U2OS
# Experiment: Multiplex assay against U2OS
# Assay type: toxicity, cell-based
# Conditions: human
# Summary of the method: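 Four dyes were applied at seeding to live cells: Hoechst33342, BioTracker Green Microtubule Cytoskeleton Dye, MitoTracker Red and Annexin V Alexa Fluor 680. Imaging after compound addition used a CQ1 microscope at 37°C and 5% CO2. CellPathfinder machine-learning gating then sorted cells into Hoechst high-intensity objects or normal cells, normal cells into healthy, pyknosed or fragmented nuclei, and pyknosed cells into mitotic or apoptotic, with tubulin, mitochondrial-mass and membrane-permeability phenotypes given as per cents of healthy-nucleus cells.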
# [1] = 12 h, 1 µM, compound concentration 1 uM
# [2] = 12 h, 10 µM, compound concentration 10 uM
# [3] = 24 h, 1 µM, compound concentration 1 uM
# [4] = 24 h, 10 µM, compound concentration 10 uM
# [5] = 48 h, 1 µM, compound concentration 1 uM
# [6] = 48 h, 10 µM, compound concentration 10 uM
smiles,measurement,setting,value
CC(C)(O)C(=O)N1CCN(c2ccc(C(F)(F)F)c(C3=C(c4c[nH]c5ccccc45)C(=O)NC3=O)c2)CC1,Population Apoptotic (%),[1],88% and 92%
same,Population Fragmented Nuclei (%),[1],29% and 14%
same,Population Healthy Nuclei (%),[1],63% and 75%
same,Population Hoechst High Intensity Objects (%),[1],3% and 1%
same,Population Membrane Permeable-Phenotype (%),[1],5% and 4%
same,Population Mitochondria Different-Phenotype (%),[1],2% and 4%
same,Population Mitotic Cells (%),[1],11% and 7%
same,Population Normal (%),[1],96% and 98%
same,Population Pyknosed Nuclei (%),[1],7% and 9%
same,Population Tubulin-Different-Phenotype (%),[1],3%
same,Total Cell Count,[1],238 and 134
same,Population Apoptotic (%),[2],76% and 50%
same,Population Healthy Nuclei (%),[2],46% and 77%
same,Population Hoechst High Intensity Objects (%),[2],6% and 1%
same,Population Membrane Permeable-Phenotype (%),[2],39% and 14%
same,Population Mitochondria Different-Phenotype (%),[2],23% and 14%
same,Population Mitotic Cells (%),[2],24% and 50%
same,Population Normal (%),[2],93% and 98%
same,Population Pyknosed Nuclei (%),[2],16%
same,Population Tubulin-Different-Phenotype (%),[2],30% and 15%
same,Total Cell Count,[2],166 and 148
same,Population Apoptotic (%),[3],89% and 82%
same,Population Fragmented Nuclei (%),[3],27% and 22%
same,Population Healthy Nuclei (%),[3],61% and 67%
same,Population Hoechst High Intensity Objects (%),[3],3% and 0%
same,Population Membrane Permeable-Phenotype (%),[3],7% and 4%
same,Population Mitochondria Different-Phenotype (%),[3],3% and 2%
same,Population Mitotic Cells (%),[3],10% and 17%
same,Population Normal (%),[3],96% and 100%
same,Population Pyknosed Nuclei (%),[3],11% and 9%
same,Population Tubulin-Different-Phenotype (%),[3],5% and 2%
same,Total Cell Count,[3],263 and 172
same,Population Apoptotic (%),[4],87% and 70%
same,Population Fragmented Nuclei (%),[4],48% and 16%
same,Population Healthy Nuclei (%),[4],27% and 53%
same,Population Hoechst High Intensity Objects (%),[4],6% and 2%
same,Population Membrane Permeable-Phenotype (%),[4],11% and 15%
same,Population Mitochondria Different-Phenotype (%),[4],34% and 24%
same,Population Mitotic Cells (%),[4],12% and 29%
same,Population Normal (%),[4],93% and 97%
same,Population Pyknosed Nuclei (%),[4],24% and 29%
same,Population Tubulin-Different-Phenotype (%),[4],15% and 11%
same,Total Cell Count,[4],172 and 152
same,Population Apoptotic (%),[5],95% and 85%
same,Population Fragmented Nuclei (%),[5],21% and 17%
same,Population Healthy Nuclei (%),[5],65% and 73%
same,Population Hoechst High Intensity Objects (%),[5],3% and 1%
same,Population Membrane Permeable-Phenotype (%),[5],6% and 7%
same,Population Mitochondria Different-Phenotype (%),[5],4% and 3%
same,Population Mitotic Cells (%),[5],4% and 14%
same,Population Normal (%),[5],96% and 98%
same,Population Pyknosed Nuclei (%),[5],12% and 9%
same,Population Tubulin-Different-Phenotype (%),[5],5% and 2%
same,Total Cell Count,[5],377 and 233
same,Population Apoptotic (%),[6],95% and 96%
same,Population Fragmented Nuclei (%),[6],57% and 31%
same,Population Healthy Nuclei (%),[6],11% and 27%
same,Population Hoechst High Intensity Objects (%),[6],14% and 7%
same,Population Membrane Permeable-Phenotype (%),[6],27% and 17%
same,Population Mitochondria Different-Phenotype (%),[6],16% and 14%
same,Population Mitotic Cells (%),[6],4% and 3%
same,Population Normal (%),[6],85% and 92%
same,Population Pyknosed Nuclei (%),[6],30% and 41%
same,Population Tubulin-Different-Phenotype (%),[6],11% and 17%
same,Total Cell Count,[6],177 and 163
C[C@H](N)COC(=O)[C@@H](CCCCN)NC(=O)Cc1c(-c2ccc3ccccc3c2)[nH]c2c1ccc1ccccc12,Population Apoptotic (%),[1],73% and 75%
same,Population Fragmented Nuclei (%),[1],26% and 14%
same,Population Healthy Nuclei (%),[1],66% and 78%
same,Population Hoechst High Intensity Objects (%),[1],3% and 0%
same,Population Membrane Permeable-Phenotype (%),[1],6% and 4%
same,Population Mitochondria Different-Phenotype (%),[1],3% and 2%
same,Population Mitotic Cells (%),[1],26% and 25%
same,Population Normal (%),[1],96% and 99%
same,Population Pyknosed Nuclei (%),[1],6%
same,Population Tubulin-Different-Phenotype (%),[1],3% and 4%
same,Total Cell Count,[1],244 and 128
same,Population Apoptotic (%),[2],78% and 50%
same,Population Fragmented Nuclei (%),[2],23% and 24%
same,Population Healthy Nuclei (%),[2],69% and 73%
same,Population Hoechst High Intensity Objects (%),[2],2% and 0%
same,Population Mitochondria Different-Phenotype (%),[2],1% and 3%
same,Population Mitotic Cells (%),[2],21% and 50%
same,Population Normal (%),[2],97% and 100%
same,Population Pyknosed Nuclei (%),[2],7% and 1%
same,Population Tubulin-Different-Phenotype (%),[2],3% and 5%
same,Total Cell Count,[2],279 and 106
same,Population Apoptotic (%),[3],83% and 90%
same,Population Fragmented Nuclei (%),[3],22% and 16%
same,Population Healthy Nuclei (%),[3],68% and 77%
same,Population Hoechst High Intensity Objects (%),[3],2% and 1%
same,Population Membrane Permeable-Phenotype (%),[3],3% and 6%
same,Population Mitochondria Different-Phenotype (%),[3],1%
same,Population Mitotic Cells (%),[3],16% and 10%
same,Population Normal (%),[3],97% and 98%
same,Population Pyknosed Nuclei (%),[3],8% and 5%
same,Population Tubulin-Different-Phenotype (%),[3],2% and 3%
same,Total Cell Count,[3],292 and 170
same,Population Apoptotic (%),[4],81% and 100%
same,Population Fragmented Nuclei (%),[4],19% and 17%
same,Population Healthy Nuclei (%),[4],73% and 79%
same,Population Hoechst High Intensity Objects (%),[4],2%
same,Population Membrane Permeable-Phenotype (%),[4],5% and 11%
same,Population Mitochondria Different-Phenotype (%),[4],1% and 3%
same,Population Mitotic Cells (%),[4],18% and 0%
same,Population Normal (%),[4],97%
same,Population Pyknosed Nuclei (%),[4],6% and 2%
same,Population Tubulin-Different-Phenotype (%),[4],2% and 6%
same,Total Cell Count,[4],337 and 142
same,Population Apoptotic (%),[5],79% and 73%
same,Population Fragmented Nuclei (%),[5],16% and 17%
same,Population Healthy Nuclei (%),[5],78% and 73%
same,Population Hoechst High Intensity Objects (%),[5],1% and 2%
same,Population Membrane Permeable-Phenotype (%),[5],2% and 3%
same,Population Mitochondria Different-Phenotype (%),[5],2% and 4%
same,Population Mitotic Cells (%),[5],20% and 26%
same,Population Normal (%),[5],98% and 97%
same,Population Pyknosed Nuclei (%),[5],5% and 8%
same,Population Tubulin-Different-Phenotype (%),[5],2% and 1%
same,Total Cell Count,[5],440 and 231
same,Population Apoptotic (%),[6],90%
same,Population Fragmented Nuclei (%),[6],14% and 16%
same,Population Healthy Nuclei (%),[6],74% and 77%
same,Population Hoechst High Intensity Objects (%),[6],4%
same,Population Membrane Permeable-Phenotype (%),[6],6% and 16%
same,Population Mitochondria Different-Phenotype (%),[6],1% and 2%
same,Population Mitotic Cells (%),[6],9% and 10%
same,Population Normal (%),[6],95%
same,Population Pyknosed Nuclei (%),[6],10% and 5%
same,Population Tubulin-Different-Phenotype (%),[6],2% and 6%
same,Total Cell Count,[6],505 and 184
